For 37 sequences, folding enthalpy and Tm results are on record in the array DNA melting data of Ke et al. (doi:10.1101/2024.01.08.574731).

Data set [1] in a line: folding enthalpy; higher = less favourable; fluorescence melt of hairpins on a sequencing array, two-state fit. Particulars: sodium 0.088 M. In outline:
(§1)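 Cy3 fluorescence of library hairpins on a sequenced MiSeq flow cell, with annealed Cy3 and quencher oligos, was imaged in 50 mM Na-HEPES pH 8.0, 25 mM NaCl in 2.5 °C steps up to 60 °C. Signals were normalised to pre-quench Cy3 and to control variants. Melting temperature and folding enthalpy came from bootstrapped two-state fits, inverse-variance combined over four replicates. Fitted temperatures were raised by 9.35 °C to match UV melts.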

Data set [2] can be described thus: melting temperature; fluorescence melt of hairpins on a sequencing array, two-state fit, raised by 9.35 °C to match UV melts. Conditions: sodium 0.088 M. In outline:
as §1

In the case of GGCTTAGGAAACTGAGCC ((((.((....)).)))), the folding enthalpy in data set [1] is -44.6 kcal/mol. Moreover, in data set [2], the Tm came out at 50.4 °C.
As to GGCTTCCGAAAGGAGCC (((.(((....)))))), the folding enthalpy in data set [1] was -37.1 kcal/mol. The Tm in data set [2] was 60 °C.
Regarding GGCTTCGAAAGAACAGCC ((((((....)))..))), in data set [1], the folding enthalpy is -29.7 kcal/mol. In data set [2], the Tm was found to be 43.1 °C.
As to GGCTTCGAAAGAAGAGCC ((((((....)))..))), the folding enthalpy in data set [1] was -21.8 kcal/mol. For the same sequence, the Tm in data set [2] is 45.3 °C.
Consider GGCTTCGAAAGAAGTGCC ((((((....)))..))), for which the folding enthalpy in data set [1] was -16.1 kcal/mol. Besides, the Tm in data set [2] was found to be 42.6 °C.
Taken in the same sequence, the figures for GGCTTCGCGAAAGCGGCC (((..(((....)))))) were -16.4 kcal/mol and 48.8 °C.
Taken in the same sequence, the figures for GGCTTCGGAAACGAAACC ((.((((....)))).)) were -25.4 kcal/mol and 44.8 °C.
Turning to GGCTTCGGAAACGGAGTC (.((.((....)).)).), the folding enthalpy in data set [1] was -24.1 kcal/mol. For the same sequence, in data set [2], the Tm was found to be 39.9 °C.
Taken in the same sequence, the figures for GGCTTCTCGAAAGAGGCC (((..(((....)))))) were -24.4 kcal/mol and 47.1 °C.
Taken in the same sequence, the figures for GGCTTGAAAAAGCC (((((....))))) were -31.3 kcal/mol and 59.6 °C.
Turning to GGCTTGCCGAAAGGCGCC (((..(((....)))))), the folding enthalpy in data set [1] was -14 kcal/mol. Besides, the Tm in data set [2] was 55.8 °C.
GGCTTTGGAAACAAAACC ((.((((....)))).)): in data set [1], the folding enthalpy was -27.3 kcal/mol. In data set [2], the Tm turned out to be 36.8 °C.
On to GGCTTTTCGAAAGAAGCC (((..(((....)))))), for which the folding enthalpy in data set [1] is -33.7 kcal/mol. The Tm in data set [2] is 45.6 °C.
GGGAACGAAAGTTGCCCC ((((((....)))..))): in data set [1], the folding enthalpy is -10.7 kcal/mol. The Tm in data set [2] stood at 68.7 °C.
Taken in the same sequence, the figures for GGGAACGAAAGTTTTCCC ((((((....)))..))) were -19.1 kcal/mol and 35.5 °C.
Consider GGGAACGGAAACGCTCCC ((((.((....)).)))), for which the folding enthalpy in data set [1] is -36.6 kcal/mol. The Tm in data set [2] was 52.1 °C.
As to GGGAACGGAAACGTTTCC ((.((((....)))).)), the folding enthalpy in data set [1] is -35.2 kcal/mol. In addition, in data set [2], the Tm came to 53.7 °C.
Taken in the same sequence, the figures for GGGAATCGAAAGATGCCC (((.(((....))).))) were -44.3 kcal/mol and 54.6 °C.
Taken in the same sequence, the figures for GGGACAGCGAAAGCTCCC (((..(((....)))))) were -19 kcal/mol and 46.1 °C.
Turning to GGGACAGGAAACTGCCCC (((.(((....))).))), in data set [1], the folding enthalpy is -35.2 kcal/mol. Moreover, in data set [2], the Tm is 50.8 °C.
Taken in the same sequence, the figures for GGGACATCGAAAGATCCC (((..(((....)))))) were -18.5 kcal/mol and 36.1 °C.
On to GGGACCCCGAAAGGGCCC (((..(((....)))))), for which the folding enthalpy in data set [1] was -20.3 kcal/mol. For the same sequence, the Tm in data set [2] is 58.6 °C.
Taken in the same sequence, the figures for GGGACCCGAAAGGGCCCC (((.(((....))).))) were -23.6 kcal/mol and 67.8 °C.
Regarding GGGACCGAAAGGTCGCCC ((((((....)))..))), in data set [1], the folding enthalpy is -10.3 kcal/mol. For the same sequence, the Tm in data set [2] was 57.5 °C.
On to GGGACCGAAAGGTTACCC ((((((....)))..))), for which the folding enthalpy in data set [1] was -17.6 kcal/mol. In data set [2], the Tm amounted to 47 °C.
Consider GGGACGCGAAAGCGCCC (((.(((....)))))), for which the folding enthalpy in data set [1] is -15.4 kcal/mol. Further, the Tm in data set [2] came out at 64.7 °C.
In the case of GGGACTGCGAAAGCACCC (((..(((....)))))), in data set [1], the folding enthalpy was -9.02 kcal/mol. Besides, the Tm in data set [2] was 37.3 °C.
Consider GGGACTGGAAACAGTTCC ((.((((....)))).)), for which the folding enthalpy in data set [1] was -36.1 kcal/mol. The Tm in data set [2] is 51.4 °C.
Taken in the same sequence, the figures for GGGAGAGAAATCTCCC ((((((....)))))) were -35 kcal/mol and 56.4 °C.
In the case of GGGAGAGGAAACTCTCCC (((((((....))))))), the folding enthalpy in data set [1] is -42.9 kcal/mol. The Tm in data set [2] stood at 64.8 °C.
For the sequence GGGAGAGGAAACTTTCCC ((((.((....)).)))), the folding enthalpy in data set [1] was -27.3 kcal/mol. Besides, in data set [2], the Tm was determined as 42.1 °C.
Consider GGGAGCCCGAAAGGGCCC (((..(((....)))))), for which the folding enthalpy in data set [1] was -10.7 kcal/mol. Also, the Tm in data set [2] worked out at 58.8 °C.
As for GGGAGCGAAAGCTACCCC ((((((....)))..))), the folding enthalpy in data set [1] is -12 kcal/mol. Besides, the Tm in data set [2] amounted to 59.8 °C.
On to GGGAGCGAAAGCTCACCC ((((((....)))..))), for which the folding enthalpy in data set [1] is -11.2 kcal/mol. In addition, the Tm in data set [2] amounted to 57.2 °C.
Taken in the same sequence, the figures for GGGAGCGAAAGCTCTCCC ((((((....)))..))) were -11.8 kcal/mol and 52.2 °C.
For the sequence GGGAGCGAAAGCTGACCC ((((((....)))..))), the folding enthalpy in data set [1] was -16.5 kcal/mol. The Tm in data set [2] was determined as 45.9 °C.
Consider GGGAGCGAAAGCTGCCC ((((((....))).))), for which the folding enthalpy in data set [1] is -15.1 kcal/mol. Also, in data set [2], the Tm turned out to be 60.5 °C.
